Reference: ChEMBL document CHEMBL4014339, “Discovery of 1,4-Benzodiazepine-2,5-dione (BZD) Derivatives as Dual Nucleotide Binding Oligomerization Domain Containing 1/2 (NOD1/NOD2) Antagonists Sensitizing Paclitaxel (PTX) To Suppress Lewis Lung Carcinoma (LLC) Growth in Vivo” (J Med Chem, 2017)

Key:
Type in all cases: cell-based
[1] = target: T1, Nucleotide-binding oligomerization domain-containing protein 1 (Homo sapiens) (UniProt Q9Y239); experiment: Antagonist activity at human NOD1 expressed in HEK-blue cells assessed as inhibition of C12-iE-DAP-stimulated cell activation at 5 uM preincubated for 3 hrs followed by C12-iE-DAP addition measured after 20 hrs by SEAP reporter gene assay
T1 sequence (whole entry): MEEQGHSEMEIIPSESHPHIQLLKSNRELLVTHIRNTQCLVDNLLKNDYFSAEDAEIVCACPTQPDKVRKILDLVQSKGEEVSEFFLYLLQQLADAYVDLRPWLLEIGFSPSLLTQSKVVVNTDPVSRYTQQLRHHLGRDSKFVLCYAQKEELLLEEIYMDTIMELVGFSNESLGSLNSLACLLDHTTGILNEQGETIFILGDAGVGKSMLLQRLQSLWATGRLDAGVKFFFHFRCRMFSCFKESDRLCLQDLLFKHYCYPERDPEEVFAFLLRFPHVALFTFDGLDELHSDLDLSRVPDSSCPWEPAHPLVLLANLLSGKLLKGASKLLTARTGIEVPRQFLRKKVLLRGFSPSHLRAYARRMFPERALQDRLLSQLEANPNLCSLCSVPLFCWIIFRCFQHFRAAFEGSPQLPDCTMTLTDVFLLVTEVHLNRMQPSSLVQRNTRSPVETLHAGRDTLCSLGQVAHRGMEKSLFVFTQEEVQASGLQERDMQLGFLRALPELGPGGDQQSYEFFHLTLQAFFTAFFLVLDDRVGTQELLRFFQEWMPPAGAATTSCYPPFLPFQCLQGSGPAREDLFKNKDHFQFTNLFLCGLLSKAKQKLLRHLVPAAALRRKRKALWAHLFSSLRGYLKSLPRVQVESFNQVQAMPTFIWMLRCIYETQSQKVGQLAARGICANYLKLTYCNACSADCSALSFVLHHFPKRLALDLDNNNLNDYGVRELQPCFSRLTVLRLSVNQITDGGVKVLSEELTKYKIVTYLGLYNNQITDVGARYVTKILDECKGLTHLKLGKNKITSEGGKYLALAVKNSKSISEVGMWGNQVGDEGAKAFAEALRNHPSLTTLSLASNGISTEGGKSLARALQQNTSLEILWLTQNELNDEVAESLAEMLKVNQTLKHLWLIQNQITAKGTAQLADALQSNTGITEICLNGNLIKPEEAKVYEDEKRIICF

[2] = target: T2, Nucleotide-binding oligomerization domain-containing protein 2 (Homo sapiens, UniProt Q9HC29); experiment: Antagonist activity at human NOD2 expressed in HEK-Blue cells assessed as inhibition of MDP-stimulated cell activation at 5 uM preincubated for 3 hrs followed by MDP addition measured after 20 hrs by SEAP reporter gene assay
T2 sequence (Q9HC29 whole entry, the tested form may be a part): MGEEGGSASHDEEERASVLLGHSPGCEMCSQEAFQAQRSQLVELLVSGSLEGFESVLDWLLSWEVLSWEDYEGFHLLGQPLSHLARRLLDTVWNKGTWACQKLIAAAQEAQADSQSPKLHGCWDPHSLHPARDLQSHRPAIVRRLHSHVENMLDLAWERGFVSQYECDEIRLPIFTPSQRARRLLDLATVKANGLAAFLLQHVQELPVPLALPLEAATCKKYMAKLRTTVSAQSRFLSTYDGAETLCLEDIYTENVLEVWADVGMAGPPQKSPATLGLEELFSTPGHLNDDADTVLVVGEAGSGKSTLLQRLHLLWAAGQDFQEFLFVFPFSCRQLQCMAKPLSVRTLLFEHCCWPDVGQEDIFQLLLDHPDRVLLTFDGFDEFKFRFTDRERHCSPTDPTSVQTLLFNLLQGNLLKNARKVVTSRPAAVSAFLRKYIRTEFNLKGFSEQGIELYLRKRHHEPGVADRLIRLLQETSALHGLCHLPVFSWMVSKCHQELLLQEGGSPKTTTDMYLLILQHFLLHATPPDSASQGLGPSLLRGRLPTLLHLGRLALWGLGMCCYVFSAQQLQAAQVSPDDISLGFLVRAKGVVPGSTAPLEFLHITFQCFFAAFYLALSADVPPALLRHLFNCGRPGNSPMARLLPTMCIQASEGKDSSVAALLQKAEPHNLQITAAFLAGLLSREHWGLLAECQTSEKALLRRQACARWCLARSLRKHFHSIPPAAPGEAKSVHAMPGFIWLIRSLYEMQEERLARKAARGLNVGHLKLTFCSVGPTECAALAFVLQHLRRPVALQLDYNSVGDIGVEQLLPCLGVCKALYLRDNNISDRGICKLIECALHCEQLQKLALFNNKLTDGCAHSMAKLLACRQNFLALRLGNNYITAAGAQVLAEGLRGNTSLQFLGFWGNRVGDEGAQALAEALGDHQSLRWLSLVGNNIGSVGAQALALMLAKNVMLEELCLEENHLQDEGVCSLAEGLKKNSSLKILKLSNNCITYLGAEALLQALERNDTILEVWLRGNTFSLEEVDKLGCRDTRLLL

[3] = target: T1, Nucleotide-binding oligomerization domain-containing protein 1 (Homo sapiens); experiment: Antagonist activity at human NOD1 expressed in HEK-Blue cells assessed as inhibition of C12-iE-DAP-stimulated cell activation at 10 uM preincubated for 3 hrs followed by C12-iE-DAP addition measured after 20 hrs by SEAP reporter gene assay
How it was run: (§1)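 HEK-Blue hNOD1 or hNOD2 cells preincubated with compound 3 h, then stimulated 20 h with C12-iE-DAP 50 ng/mL (NOD1) or MDP 100 ng/mL (NOD2); SEAP in supernatant quantified. Primary screen at 10 μM, hits repeated in triplicate; IC50 from dose-response, mean ± SD (n = 3), only for compounds reaching ≥50% inhibition at the screening concentration.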

[4] = target: T2, Nucleotide-binding oligomerization domain-containing protein 2; experiment: Antagonist activity at human NOD2 expressed in HEK-Blue cells assessed as inhibition of MDP-stimulated cell activation at 10 uM preincubated for 3 hrs followed by MDP addition measured after 20 hrs by SEAP reporter gene assay; how it was run: as §1

Row | inhibition [1] | inhibition [2] | inhibition [3] | inhibition [4] | SMILES
1 | 42.4% | 29.8% |  |  | COC(=O)CC[C@H]1NC(=O)c2cc(Oc3ccccc3)c(NC(=O)COCc3ccc(C(F)(F)F)cc3)cc2NC1=O
2 |  |  | 37.9% | 34.2% | COC(=O)CC[C@H]1NC(=O)c2cc(Oc3cccc4ccccc34)c(NC(=O)/C=C\c3ccc(F)cc3Cl)cc2NC1=O
3 |  |  | 41.6% | 28.7% | NC(=O)CC[C@H]1NC(=O)c2cc(Oc3cccc4ccccc34)c(NC(=O)C3CC3)cc2NC1=O
4 | 10.6% | -4.77% | 27.5% | -7.1% | CCCCCCCCCCCCCCCCNC(=O)CC[C@H]1NC(=O)c2cc(Oc3cccc(N(C)C)c3)c(NC(=O)COCc3ccccc3)cc2NC1=O
5 |  |  | -0.69% | 7.9% | CCCCCCCCCCCCNC(=O)CC[C@H]1NC(=O)c2cc(N3CCOCC3)c(NC(=O)C3CC3)cc2NC1=O
6 | 48.1% | 38.6% |  |  | COC(=O)CC[C@H]1NC(=O)c2cc(Oc3cccc(N(C)C)c3)c(NC(=O)COCc3ccsc3)cc2NC1=O
7 | 33.4% | 42.2% |  |  | CN(C)c1cccc(Oc2cc3c(cc2NC(=O)COCc2ccccc2)NC(=O)[C@@H](CCC(=O)N2CCNCC2)NC3=O)c1
8 |  |  | 70.6% | 54.8% | NC(=O)CC[C@H]1NC(=O)c2cc(Oc3cccc4ccccc34)c(NC(=O)/C=C\c3ccc(F)cc3Cl)cc2NC1=O
9 |  |  | -9.9% | -4.24% | COC(=O)CC[C@H]1NC(=O)c2cc(Oc3ccc(C)c(C)c3)c(NC(=O)C3CC3)cc2NC1=O
10 | 36% | 45.5% |  |  | COC(=O)CC[C@H]1NC(=O)c2cc(Oc3cccc(N(C)C)c3)c(NC(=O)COCc3ccc(Cl)c(Cl)c3)cc2NC1=O
11 | 22.2% | 18% |  |  | COC(=O)CC[C@H]1NC(=O)c2cc(Oc3cccc(N(C)C)c3)c(NC(=O)CCCc3ccccc3)cc2NC1=O
12 |  |  | 66.4% | 76.6% | COC(=O)CC[C@H]1NC(=O)c2cc(OC)c(NC(=O)c3ccc4ccccc4c3)cc2NC1=O
13 |  |  | -7.88% | 1.25% | CCCCCCCNC(=O)CC[C@H]1NC(=O)c2cc(Cl)ccc2NC1=O
14 | 34.9% | 24.8% |  |  | COC(=O)CC[C@H]1NC(=O)c2cc(Oc3cccc(N(C)C)c3)c(NC(=O)COCc3ccoc3)cc2NC1=O
15 |  |  |  | 1.94% | CCN(CC)C(=O)CC[C@H]1NC(=O)c2cc(Oc3cccc4ccccc34)c(NC(=O)/C=C\c3ccc(F)cc3Cl)cc2NC1=O
16 |  |  |  | 3.93% | CN(C)c1cccc(Oc2cc3c(cc2NC(=O)COCc2ccccc2)NC(=O)[C@@H](CCC(N)=O)NC3=O)c1
17 | -5.97% | 20.9% |  | 23.8% | COC(=O)CC[C@H]1NC(=O)c2cc(Oc3cccc(N(C)C)c3)c(NC(=O)COCc3ccccc3Cl)cc2NC1=O
18 |  |  | 3.86% | 7.76% | O=C(O)CC[C@H]1NC(=O)c2cc(Oc3cccc4ccccc34)c(NC(=O)/C=C\c3ccc(F)cc3Cl)cc2NC1=O
19 | 38% | 31.6% |  |  | CN(C)c1cccc(Oc2cc3c(cc2NC(=O)COCc2ccc(C(F)(F)F)cc2)NC(=O)CNC3=O)c1
20 |  |  | 73.8% | 54.4% | COC(=O)CC[C@H]1NC(=O)c2cc(Oc3ccc(C)c(C)c3)c(NC(=O)COCc3ccccc3)cc2NC1=O
21 | 12.7% |  | 18.5% |  | CCCCCCCCCCCCCCCCCCNC(=O)CC[C@H]1NC(=O)c2cc(Oc3cccc(N(C)C)c3)c(NC(=O)COCc3ccccc3)cc2NC1=O
22 |  |  | 6.34% | -0.3% | COC(=O)CC[C@H]1NC(=O)c2cc(Oc3cccc4ccccc34)c(NC(=O)C3CC3)cc2NC1=O
23 |  |  | 82.1% | 91.9% | C=CC(=O)Nc1cc2c(cc1Oc1cccc(N(C)C)c1)C(=O)N[C@H](CCC(=O)OC)C(=O)N2
24 |  |  | 7.37% | -3.92% | CCCCCCCCCCCCNCC(=O)Nc1cc2c(cc1Oc1cccc(N(C)C)c1)C(=O)N[C@H](CCC(=O)OC)C(=O)N2
25 | 43.3% | 38.5% |  |  | C=CCOCC(=O)Nc1cc2c(cc1Oc1cccc(N(C)C)c1)C(=O)N[C@H](CCC(=O)OC)C(=O)N2
26 | 21.7% | 38.8% |  |  | CN1CCN(C(=O)CC[C@H]2NC(=O)c3cc(Oc4cccc(N(C)C)c4)c(NC(=O)COCc4ccccc4)cc3NC2=O)CC1
27 |  |  | -9.85% | 0.22% | COC(=O)CC[C@H]1NC(=O)c2cc(Oc3ccccc3)c(NC(=O)Nc3ccc(F)cc3)cc2NC1=O
28 | 46.1% | 34.5% |  |  | CCCNC(=O)CC[C@@H]1NC(=O)c2cc(Oc3cccc(N(C)C)c3)c(NC(=O)COCc3ccccc3)cc2NC1=O
29 | 29.3% | 10.3% |  |  | COC(=O)CC[C@@H]1NC(=O)c2cc(Oc3cccc(N(C)C)c3)c(NC(=O)COCc3ccc(F)cc3Cl)cc2NC1=O
30 | 59.5% | 30.9% |  |  | COC(=O)CC[C@H]1NC(=O)c2cc(Oc3cccc(N(C)C)c3)c(NC(=O)COCc3ccc(Cl)cc3Cl)cc2NC1=O

Continued, compound first:

Row | SMILES | inhibition [1] | inhibition [2] | inhibition [3] | inhibition [4]
31 | CCCCN(CCCC)c1cc2c(cc1NC(=O)/C=C/c1ccc(F)cc1Cl)NC(=O)[C@@H](CCC(=O)OC)NC2=O |  |  | 76.5% | 60.8%
32 | COC(=O)CCC1NC(=O)c2cc(Cl)ccc2N(CC2CC2)C1=O (stereo not drawn) |  |  | -3.06% | -2.7%
33 | CCCCCCCCCN1C(=O)[C@@H](CCC(N)=O)N(C)C(=O)c2ccc(Cl)cc21 |  |  | 22% | 29.5%
34 | CCCCCCCCCN1C(=O)[C@@H](CCC(=O)OC)N(C)C(=O)c2ccc(Cl)cc21 |  |  | 31.3% | 34.1%
35 | CCCCCCCCCN1C(=O)[C@@H](CCC(=O)N[C@@H](C)C(N)=O)N(C)C(=O)c2ccc(Cl)cc21 |  |  | 17% | 27.7%
36 | CCCCCCCCCCN1C(=O)C(CCC(=O)OC)NC(=O)c2cc(Cl)ccc21 (stereo not drawn) |  |  | 2.54% | -2.7%
37 | COC(=O)CCC1NC(=O)c2cc(Cl)ccc2N(C)C1=O (stereo not drawn) |  |  |  | 1.87%
38 | Cc1ccc(Oc2cc3c(cc2NC(=O)C2CC2)NC(=O)[C@@H](CCC(=O)O)NC3=O)cc1C |  |  |  | -3.78%
39 | CCN(CC)C(=O)CC[C@H]1NC(=O)c2cc(Cl)ccc2NC1=O |  |  | -0.11% | 21.5%
40 | CCCCN(CCCC)c1cc2c(cc1NC(C)=O)NC(=O)[C@@H](CCC(=O)OC)NC2=O |  |  | -6.29% | -7.93%
41 | CCCCCCCCCN1C(=O)[C@@H](CCC(=O)N2CCOCC2)N(C)C(=O)c2ccc(Cl)cc21 |  |  | 29.7% | 17.8%
42 | COC(=O)CC[C@@H]1C(=O)Nc2cc(Cl)ccc2C(=O)N1C |  |  |  | -1.87%
43 | COC(=O)CC[C@H]1NC(=O)c2cc(N3CCOCC3)c(NC(=O)C3CC3)cc2NC1=O |  |  | 6.82% | 27%
44 | CCN(CC)C(=O)CC[C@@H]1C(=O)Nc2cc(Cl)ccc2C(=O)N1C |  |  |  | -7.53%
45 | COC(=O)CC[C@H]1NC(=O)c2cc(OC)c(NC(=O)c3cc(C(F)(F)F)cc(C(F)(F)F)c3)cc2NC1=O |  |  |  | -5.32%
46 | CCN(CC)C(=O)CC[C@@H]1C(=O)N(CCC(C)C)c2cc(Cl)ccc2C(=O)N1C |  |  | -7.62% | 
47 | COC(=O)CC[C@H]1NC(=O)c2cc(N3CCOCC3)c(NC(=O)Cc3ccccc3)cc2NC1=O |  |  | 13% | 50.9%
48 | O=C(CC[C@H]1NC(=O)c2cc(N3CCOCC3)c(NC(=O)C3CC3)cc2NC1=O)NC1CCCc2ccccc21 (stereo partly drawn) |  |  | 22.6% | 27.1%
49 | O=C(CC[C@H]1NC(=O)c2cc(N3CCOCC3)c(NC(=O)C3CC3)cc2NC1=O)NCCC1=CCCCC1 |  |  |  | -2.95%
50 | CCN(CC)C(=O)CC[C@@H]1C(=O)N(CC2CC2)c2cc(Cl)ccc2C(=O)N1C |  |  | -8.85% | 1.38%
51 | COC(=O)CC[C@H]1NC(=O)c2cc(Cl)ccc2NC1=O |  |  | 38% | 28.9%
52 | CCCCCCCCCN1C(=O)[C@@H](CCC(=O)NCc2cccnc2)N(C)C(=O)c2ccc(Cl)cc21 |  |  | 54.8% | 30.9%
